Data on one compound can be found in ChEMBL document CHEMBL4052590, “Anti-Osteoporotic Activity of Harpagoside by Upregulation of the BMP2 and Wnt Signaling Pathways in Osteoblasts and Suppression of Differentiation in Osteoclasts” (J Nat Prod, 2017).

For series [1], the species on record is Mus musculus. As to the kind of experiment: Activation of Wnt signaling pathway in mouse MC3T3-E1 cells assessed as increase in Smad protein expression up to 4 uM after 48 hrs in presence of ascorbic acid and beta-glycerophosphate by Western blot analysis. In kind it is cell-based. In a few lines:
(§1)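 MC3T3-E1 cells given 400 μM ascorbic acid plus 5 mM β-glycerophosphate, exposed to test compound or not for 48 h. Lysed in boiling SDS sample buffer, protein measured by BCA. 40−50 μg of lysate run on 8% or 10% SDS-PAGE and transferred to PVDF. Blocked in 5% milk, probed with primary antibodies for 3 h at room temperature or overnight at 4 °C, detected by ECL.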
Background: Immunoblotting shows a protein as a band on a membrane.

Series [2] has as its system Mus musculus. Put plainly: Effect on calcium level in serum of OVX-induced bone loss ICR mouse model at 10 mg/kg, po for 12 weeks by ELISA (reference value: 9.3 +/- 0.3 mg/dl). In kind it is functional. A general note: In an ELISA, binding on a coated surface is turned into a signal by an enzyme label.
Series [3] relates to Mus musculus. Put plainly: Effect on C-terminal telopeptide level in serum of OVX-induced bone loss ICR mouse model at 5 mg/kg, po for 12 weeks by ELISA (reference value: 95.7 +/- 3.8 ng/ml). In kind it is functional.
Series [4] relates to Mus musculus. As to the kind of experiment: Effect on alkaline phosphatase activity in serum of OVX-induced bone loss ICR mouse model at 10 mg/kg, po for 12 weeks using p-NPP as substrate (reference value: 84.9 +/- 4.2 U/L). Type of series: functional.
Series [5] concerns MC3T3-E1. Put plainly: Downregulation of RANKL protein expression in mouse MC3T3-E1 cells up to 4 uM after 48 hrs in presence of ascorbic acid and beta-glycerophosphate by Western blot analysis. Type of series: functional, cell-based. Summed up: as §1
In series [6] the test system is Mus musculus. Put plainly: Effect on […] level in serum of OVX-induced bone loss ICR mouse model at 10 mg/kg, po for 12 weeks by ELISA (reference value: 8.2 +/- 0.4 mg/dl). In kind it is functional.
The subject of series [7] is MC3T3-E1. As to the kind of experiment: Upregulation of OCN protein expression in mouse MC3T3-E1 cells up to 4 uM after 48 hrs in presence of ascorbic acid and beta-glycerophosphate by Western blot analysis. In kind it is functional, cell-based.
Series [8] has as its system Mus musculus. As to the kind of experiment: Anti-osteoporotic activity in ovariectomized ICR mouse assessed as increase in ratio of bone volume to tissue volume of femur at 2 to 10 mg/kg, po after 12 weeks by microcomputed tomography. In kind it is functional, organism-based.
Series [9] has as its system Mus musculus. Put plainly: Effect on […] level in serum of OVX-induced bone loss ICR mouse model at 5 mg/kg, po for 12 weeks by ELISA (reference value: 8.2 +/- 0.4 mg/dl). Type of series: functional.
Series [10] concerns MC3T3-E1. As to the kind of experiment: Antiosteoporotic activity in mouse MC3T3-E1 cells assessed as increase in alkaline phosphatase activity after 4 days using pNPP as substrate in presence of ascorbic acid and beta-glycerophosphate by colorimetric assay. Type of series: functional, cell-based. In a few lines:
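MC3T3-E1 cells (2 × 10^4 cells/mL) in osteogenic medium (400 μM ascorbic acid, 5 mM β-glycerophosphate) with or without compound for 4 days. Fixed in 70% ethanol, lysed in Tris/0.1% Triton X-100 pH 7.5. ALP read as p-NPP to p-nitrophenol at 405 nm; protein by Bradford.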

Series [11] can be described thus: Cytotoxicity against mouse MC3T3-E1 cells assessed as cell viability up to 4 uM after 72 hrs by MTT assay. Type of series: cell-based. As to conditions: read-out: Activity. In a few lines: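 MC3T3-E1 cells (1 × 10^4 cells/mL) exposed to a range of concentrations for 72 h at 37 °C, 5% CO2. MTT added (500 μg/mL final) for 4 h, formazan dissolved in DMSO, A570 read. Viability given as % of solvent control; IC50 by nonlinear regression of % survival versus concentration.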
(Tetrazolium assays rely on reduction of a dye to a coloured formazan, in cell work by metabolically active cells.)

The subject of series [12] is MC3T3-E1. As to the kind of experiment: Increase in ALP mRNA expression in 2 days differentiated mouse MC3T3-E1 cells up to 4 uM after 48 hrs in presence of ascorbic acid and beta-glycerophosphate by real-time PCR analysis. In kind it is functional, cell-based. In a few lines: (§2)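 MC3T3-E1 cells stimulated with 400 μM ascorbic acid and 5 mM β-glycerophosphate, with or without compound, 48 h. TRIzol RNA, real-time RT-PCR: 40 cycles of 95 °C 20 s, 56 °C 20 s, 72 °C 30 s. Ct of each transcript […] β-actin Ct, expressed relative to control samples.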

Series [13] deals with MC3T3-E1. As to the kind of experiment: Downregulation of DKK1 protein expression in mouse MC3T3-E1 cells up to 4 uM after 48 hrs in presence of ascorbic acid and beta-glycerophosphate by Western blot analysis. Type of series: functional, cell-based. Summed up: as §1
For series [14], the system named is Mus musculus. Put plainly: Effect on TRAP activity in serum of OVX-induced bone loss ICR mouse model at 2 mg/kg, po for 12 weeks (reference value: 19.8 +/- 1.0 U/L). Type of series: functional.
The test system of series [15] is Mus musculus. Put plainly: Anti-osteoporotic activity in ovariectomized ICR mouse assessed as increase in trabecular number in femur at 2 to 10 mg/kg, po after 12 weeks by microcomputed tomography. In kind it is functional, organism-based.
Series [16] relates to MC3T3-E1. As to the kind of experiment: Increase in OPN mRNA expression in 2 days differentiated mouse MC3T3-E1 cells up to 4 uM after 48 hrs in presence of ascorbic acid and beta-glycerophosphate by real-time PCR analysis. In kind it is functional, cell-based.
The test system of series [17] is MC3T3-E1. As to the kind of experiment: Decrease in RANKL mRNA expression in mouse MC3T3-E1 cells at up to 4 uM after 48 hrs in presence of ascorbic acid and beta-glycerophosphate by real-time PCR analysis. Type of series: functional, cell-based.
The species entered for series [18] is Mus musculus. Put plainly: Activation of Wnt signaling pathway in mouse MC3T3-E1 cells assessed as upregulation of C-Myc protein expression after 48 hrs in presence of ascorbic acid and beta-glycerophosphate by Western blot analysis. Type of series: cell-based. In a few lines: (§3)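 MC3T3-E1 cells with 400 μM ascorbic acid and 5 mM β-glycerophosphate, with or without compound, for 48 h. Whole-cell lysates (40−50 μg, BCA) separated by SDS-PAGE, blotted to PVDF. c-Myc and cyclin D1 probed with primary antibodies, then secondary antibody for 90 min, read by chemiluminescence.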

For series [19], the system named is MC3T3-E1. As to the kind of experiment: Antiosteoporotic activity in mouse MC3T3-E1 cells assessed as formation of mineralized nodule after 14 days in presence of ascorbic acid and beta-glycerophosphate by Alizarin red S staining-based microscopic method. In kind it is functional, cell-based. In a few lines:
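MC3T3-E1 cells (2 × 10^4 cells/mL) in 400 μM ascorbic acid and 5 mM β-glycerophosphate, with or without compound, for 14 days. Fixed in 70% ethanol 30 min, stained 5 min with 2% Alizarin red S (pH 4.0), viewed by microscopy. Stain extracted with 10% cetylpyridinium chloride, A570 read.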

In series [20] the test system is MC3T3-E1. Put plainly: Increase in OPG to RANKL mRNA expression ratio in mouse MC3T3-E1 cells up to 4 uM after 48 hrs in presence of ascorbic acid and beta-glycerophosphate by real-time PCR analysis. In kind it is functional, cell-based. In a few lines: as §2
Series [21] relates to Mus musculus. Put plainly: Effect on osteocalcin level in serum of OVX-induced bone loss ICR mouse model at 10 mg/kg, po for 12 weeks by ELISA (reference value: 176.9 +/- 4.7 ng/ml). Type of series: functional.
The species entered for series [22] is Mus musculus. As to the kind of experiment: Activation of Wnt signaling pathway in mouse MC3T3-E1 cells assessed as upregulation of cyclin D1 protein expression after 48 hrs in presence of ascorbic acid and beta-glycerophosphate by Western blot analysis. In kind it is cell-based. In a few lines:
as §3

The test system of series [23] is Mus musculus. Put plainly: Effect on osteocalcin level in serum of OVX-induced bone loss ICR mouse model at 2 mg/kg, po for 12 weeks by ELISA (reference value: 176.9 +/- 4.7 ng/ml). Type of series: functional.
For series [24], the species on record is Mus musculus. As to the kind of experiment: Activation of Wnt signaling pathway in mouse MC3T3-E1 cells assessed as increase in Runx2 mRNA expression after 48 hrs in presence of ascorbic acid and beta-glycerophosphate by real-time PCR analysis. Type of series: cell-based.

Each structure is given as a SMILES string. The source made the active and inactive calls. The calls are words filed in the database; no cut-off is given here. Bounds are passed on as bounds.

For the compound `C[C@]1(OC(=O)/C=C/c2ccccc2)C[C@@H](O)[C@]2(O)C=CO[C@@H](O[C@@H]3O[C@H](CO)[C@@H](O)[C@H](O)[C@H]3O)[C@@H]21` [HARPAGOSIDE], the outcome in the series listed under Mus musculus [1], with MC3T3-E1 [5], in the series with MC3T3-E1 [7], with Mus musculus [8], in the series with MC3T3-E1 [13] and in the series with Mus musculus [15] was Active. Also, the result with MC3T3-E1 [17] and with MC3T3-E1 [20] was Active. Besides, the Activity was 10.3 mg/dL in the series on Mus musculus [2]; 85.9 ng/mL in the series with Mus musculus [3]; 78.8 U/L with Mus musculus [4]; 8.2 mg/dL with Mus musculus [6]; 8 mg/dL in the series on Mus musculus [9]; “Dose-dependent effect” in the series on MC3T3-E1 [10]. In addition, the Activity entry was “Dose-dependent effect” with MC3T3-E1 [12]; 10.4 U/L in the series on Mus musculus [14]; “Dose-dependent effect” in the series on MC3T3-E1 [16]; “Dose-dependent effect” in the series filed under Mus musculus [18]; “Dose-dependent effect” in the series on MC3T3-E1 [19]; 156.9 ng/mL with Mus musculus [21]. Besides, the values for the Activity entry in the series listed under Mus musculus [22], in the series on Mus musculus [23] and in the series filed under Mus musculus [24] were “Dose-dependent effect”, 170 ng/mL and “Dose-dependent effect”, respectively. For the same compound, the viability at 72 h in series [11] is > 90%.
